In ChEMBL document CHEMBL1140930 (J Med Chem, 2009):

Key:
K562 = test: Antiproliferative activity against human K562 cells after 48 hrs; format: functional, cell-based; conditions: K562, 48 h
How it was run: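 K562 cells (RPMI 1640, 10% FBS, 37 °C, 5% CO2) plated at 2 × 10⁵ cells/mL. Compounds dissolved in DMSO/methanol 1:1, vehicle 0.5%. Cells counted in a Neubauer chamber after 48 h and expressed as % of untreated control. Triplicate wells, three experiments. IC50 from nonlinear regression.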

Tubulin = Tubulin (Sus scrofa, UniProt P02554+P02550); test: Inhibition of pig brain tubulin polymerization after 30 mins by turbidimetric assay
How it was run: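 Microtubule protein from porcine brain (80–90% tubulin, 10–20% MAPs), purified by two disassembly/reassembly cycles. Assay buffer: 20 mM PIPES pH 6.8, 80 mM NaCl, 0.5 mM MgCl2, 1 mM EGTA, 1 mM DTT. Protein at 1.2 mg/mL with 0.6 mM GTP final, 1% DMSO final, 37 °C.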

[1] = Antiproliferative activity against human KB/HeLa cells by XTT assay; format: functional, cell-based
How it was run: (§1)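 XTT metabolic read-out. Cells seeded at 1 × 10³–8 × 10⁴ cells/well for logarithmic growth and exposed to graded concentrations for 48 h. At least two replicates. IC50 from nonlinear regression of dose-response curves. LT12/MDR: rat LT12 with ectopic human MDR-1. L1210/VCR: MDR-1 expressing, MRP-1 negative.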

SK-OV-3 = test: Antiproliferative activity against human SKOV3 cells by XTT assay; format: functional, cell-based
How it was run: (§2)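 XTT metabolic-activity read-out of proliferation. Cells were seeded at 1 × 10³-8 × 10⁴ cells/well for logarithmic growth and exposed to a range of compound concentrations for 48 h. IC50 came from nonlinear regression of dose-response curves, with at least two replicates. The P388/Adr subline was doxorubicin-selected with elevated MDR-1.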

SF-268 = test: Antiproliferative activity against human SF268 cells by XTT assay; format: functional, cell-based; how it was run: as §1
NCI-H460 = test: Antiproliferative activity against human NCI-H460 cells by XTT assay; format: functional, cell-based; how it was run: as §1
RKO [2] = test: Antiproliferative activity against human RKO cells by XTT assay; format: functional, cell-based
How it was run: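 RKO colon cells with ecdysone-inducible p27Kip1. Day 1: plated with or without 3 µM ponasterone A for 24 h, giving G1 arrest when induced (2 × 10⁴ cells/well induced; 6 × 10³ not induced). Day 2: compound added (DMSO control) for 48 h at 37 °C, then standard XTT. At least duplicate. IC50 by nonlinear regression.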

RKO [3] = test: Antiproliferative activity against human RKO cells containing ecdysone-inducible expression vector of p27kipl by XTT assay; format: functional, cell-based
How it was run: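 RKO cells carried an ecdysone-inducible p27Kip1 vector and were tested with and without induction. On day 1 they were plated with or without 3 µM ponasterone A, which gives G1 arrest, at 2 × 10⁴ cells/well induced or 6 × 10³ not induced, then held 24 h at 37 °C. Compound was then added for 48 h at 37 °C, followed by a standard XTT assay. IC50 came from nonlinear regression, n ≥ 2.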

[4] = Antiproliferative activity against rat LT12 cells after 48 hrs by XTT assay; format: functional, cell-based; conditions: LT12, 48 h; how it was run: as §2
[5] = Antiproliferative activity against rat LT12 cells ectopic expression of human MDR1 after 48 hrs by XTT assay; format: functional, cell-based; conditions: LT12, 48 h; how it was run: as §1
L1210 = test: Antiproliferative activity against vincristine-resistance MRP1 negative mouse L1210 cells expressing human MDR1 after 48 hrs by XTT assay; format: functional, cell-based; conditions: L1210, 48 h; how it was run: as §1
P388 [6] = test: Antiproliferative activity against mouse P388 cells after 48 hrs by XTT assay; format: functional, cell-based; conditions: P388, 48 h; how it was run: as §2
P388 [7] = test: Antiproliferative activity against doxorubicin-resistant mouse P388 cells expressing MDR1 protein after 48 hrs by XTT assay; format: functional, cell-based; conditions: P388, 48 h; how it was run: as §2
[8] = Cell cycle arrest in human KB/HeLa cells assessed as G2/M phase accumulation after 24 hrs by FACS analysis; format: functional, cell-based
How it was run: (§3)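 Subconfluent KB/HeLa cells exposed to a range of compound concentrations for 24 h at 37 °C, then detached and fixed in 70% ethanol. DNA stained with propidium iodide after RNase digestion and measured by flow cytometry. Cell-cycle phase fractions taken from cell cycle analysis software. At least two replicates.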

[9] = Cell cycle arrest in human KB/HeLa cells assessed as S phase accumulation at 1 nM after 24 hrs by FACS analysis; format: functional, cell-based; how it was run: as §3
[10] = Cell cycle arrest in human KB/HeLa cells assessed as G2/M phase accumulation at 1 nM after 24 hrs by FACS analysis; format: functional, cell-based; how it was run: as §3
[11] = Cell cycle arrest in human KB/HeLa cells assessed as G1 phase accumulation at 1 nM after 24 hrs by FACS analysis; format: functional, cell-based; how it was run: as §3
[12] = Cell cycle arrest in human KB/HeLa cells assessed as S phase accumulation at 3.16 nM after 24 hrs by FACS analysis; format: functional, cell-based; how it was run: as §3
[13] = Cell cycle arrest in human KB/HeLa cells assessed as G2/M phase accumulation at 3.16 nM after 24 hrs by FACS analysis; format: functional, cell-based; how it was run: as §3
[14] = Cell cycle arrest in human KB/HeLa cells assessed as G1 phase accumulation at 3.16 nM after 24 hrs by FACS analysis; format: functional, cell-based; how it was run: as §3
[15] = Cell cycle arrest in human KB/HeLa cells assessed as S phase accumulation at 10 nM after 24 hrs by FACS analysis; format: functional, cell-based; how it was run: as §3
[16] = Cell cycle arrest in human KB/HeLa cells assessed as G2/M phase accumulation at 10 nM after 24 hrs by FACS analysis; format: functional, cell-based; how it was run: as §3
[17] = Cell cycle arrest in human KB/HeLa cells assessed as G1 phase accumulation at 10 nM after 24 hrs by FACS analysis; format: functional, cell-based; how it was run: as §3
[18] = Cell cycle arrest in human KB/HeLa cells assessed as S phase accumulation at 31.6 nM after 24 hrs by FACS analysis; format: functional, cell-based; how it was run: as §3
[19] = Cell cycle arrest in human KB/HeLa cells assessed as G2/M phase accumulation at 31.6 nM after 24 hrs by FACS analysis; format: functional, cell-based; how it was run: as §3
[20] = Cell cycle arrest in human KB/HeLa cells assessed as G1 phase accumulation at 31.6 nM after 24 hrs by FACS analysis; format: functional, cell-based; how it was run: as §3
[21] = Cell cycle arrest in human KB/HeLa cells assessed as S phase accumulation at 100 nM after 24 hrs by FACS analysis; format: functional, cell-based; how it was run: as §3
[22] = Cell cycle arrest in human KB/HeLa cells assessed as G2/M phase accumulation at 100 nM after 24 hrs by FACS analysis; format: functional, cell-based; how it was run: as §3
[23] = Cell cycle arrest in human KB/HeLa cells assessed as G1 phase accumulation at 100 nM after 24 hrs by FACS analysis; format: functional, cell-based; how it was run: as §3
[24] = Cell cycle arrest in human KB/HeLa cells assessed as S phase accumulation at 316 nM after 24 hrs by FACS analysis; format: functional, cell-based; how it was run: as §3
[25] = Cell cycle arrest in human KB/HeLa cells assessed as G2/M phase accumulation at 316 nM after 24 hrs by FACS analysis; format: functional, cell-based; how it was run: as §3
[26] = Cell cycle arrest in human KB/HeLa cells assessed as G1 phase accumulation at 316 nM after 24 hrs by FACS analysis; format: functional, cell-based; how it was run: as §3

Structure (SMILES): COc1ccc(C(=O)C=C2c3ccccc3C(O)c3ccccc32)cc1 (stereo not given)
- IC50 (K562): 0.21 µM
- IC50 (Tubulin): 1.2 µM

Structure (SMILES): O=C(C=C1c2ccccc2C(=O)c2ccccc21)c1ccc(O)c(O)c1
- IC50 [1]: 270 nM
- IC50 (SK-OV-3): 160 nM
- IC50 (SF-268): 220 nM
- IC50 (NCI-H460): 430 nM
- IC50 (RKO [2]): 240 nM
- IC50 (RKO [3]): > 9 µM
- IC50 (K562): 0.16 µM
- IC50 (Tubulin): 2.6 µM

Structure (SMILES): O=C(C=C1c2ccccc2C(=O)c2ccccc21)c1ccccc1
- IC50 (K562): 3.6 µM
- IC50 (Tubulin): 5 µM

Structure (SMILES): COc1ccc(C(=O)C=C2c3ccccc3C(=O)c3ccccc32)c(OC)c1
- IC50 (Tubulin): 0.9 µM

Structure (SMILES): COC(=O)C=C1c2ccccc2C(=O)c2ccccc21
- IC50 (K562): 6 µM

Structure (SMILES): COc1cc(C(=O)C(O)C2c3ccccc3C(=O)c3ccccc32)cc(OC)c1OC (stereo not given)
- IC50 (K562): 21 µM
- IC50 (Tubulin): > 10 µM

Structure (SMILES): O=C(C=C1c2ccccc2C(=O)c2ccccc21)c1cccs1
- IC50 (K562): 5.21 µM
- IC50 (Tubulin): 10 µM

Structure (SMILES): CC(=O)O[C@H]1C(=O)[C@@]2(C)[C@H]([C@H](OC(=O)c3ccccc3)[C@]3(O)C[C@H](OC(=O)[C@H](O)[C@@H](NC(=O)c4ccccc4)c4ccccc4)C(C)=C1C3(C)C)[C@]1(OC(C)=O)CO[C@@H]1C[C@@H]2O [PACLITAXEL]
- IC50 [1]: 30 nM
- IC50 (SK-OV-3): 50 nM
- IC50 (SF-268): 50 nM
- IC50 (NCI-H460): 70 nM
- IC50 (RKO [2]): 20 nM
- IC50 (RKO [3]): > 10 µM
- IC50 [4]: 300 nM
- IC50 [5]: 50 nM
- IC50 (L1210): 70 nM
- IC50 (P388 [6]): 70 nM
- IC50 (P388 [7]): 50 nM
- EC50 [8]: 49 nM
- Activity [9]: 26.7%
- Activity [10]: 10.1%
- Activity [11]: 63.2%
- Activity [12]: 27%
- Activity [13]: 9.4%
- Activity [14]: 63.6%
- Activity [15]: 26.6%
- Activity [16]: 8.5%
- Activity [17]: 64.8%
- Activity [18]: 49.9%
- Activity [19]: 19%
- Activity [20]: 31.1%
- Activity [21]: 11%
- Activity [22]: 87.9%
- Activity [23]: 1.2%
- Activity [24]: 8.9%
- Activity [25]: 90.8%
- Activity [26]: 0.3%

Structure (SMILES): COc1ccc(C(=O)C(O)C2c3ccccc3C(=O)c3ccccc32)cc1 (stereo not given)
- IC50 (K562): 18 µM
- IC50 (Tubulin): > 10 µM

Structure (SMILES): CC[C@]1(O)C[C@@H]2CN(CCc3c([nH]c4ccccc34)[C@@](C(=O)OC)(c3cc4c(cc3OC)N(C)[C@H]3[C@@](O)(C(N)=O)[C@H](O)[C@]5(CC)C=CCN6CC[C@]43[C@@H]65)C2)C1 [VINDESINE]
- IC50 [4]: 200 nM
- IC50 [5]: 260 nM
- IC50 (L1210): > 5000 nM

Structure (SMILES): COc1ccccc1OC(=O)C=C1c2ccccc2C(=O)c2ccccc21
- IC50 (K562): 1.9 µM
- IC50 (Tubulin): 10 µM
